These results are taken from ChEMBL document CHEMBL1144727, “Fragment based design of new H4 receptor-ligands with anti-inflammatory properties in vivo” (J Med Chem, 2008).

One experiment deals with Histamine H4 receptor (Homo sapiens, UniProt Q9H3N8). As to the kind of experiment: Displacement of [3H]histamine from human histamine H4 receptor expressed in HEK293T cells. Format: cell-based, HEK-293T.
Experiment [1] relates to Rattus norvegicus. As to the kind of experiment: Antiinflammatory activity in Wistar rat assessed as inhibition of carrageenan-induced paw edema at 30 mg/kg, sc after 2 hr. Format: functional, organism-based. Also noted: dose 30 mg/kg. Summed up:
(§1)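 Male Wistar rats (180–200 g), fasted; paw inflammation induced by subplantar injection of 0.1 mL 1% carrageenan in carboxymethylcellulose into left hind paw. Compound or vehicle (DMSO solution, freshly prepared) given s.c. at 0.1 mL per 100 g immediately before carrageenan. Paw volume by plethysmometer before injection and at 2, 4, 6 h; edema as % increase over preinjection value (=100). n = 6 per group.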
A general note: In the carrageenan paw model, swelling and tenderness develop within hours.

The target of experiment [2] is T1, Histamine H1 receptor (Homo sapiens, UniProt P35367). As to the kind of experiment: Displacement of [3H]mepyramine from human histamine H1 receptor expressed in NIH3T3 cells at 10 uM. Format: cell-based. Summed up: (§2)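 Single-point radioligand displacement at the human receptor, performed externally, with ligand at 10 μM. Reported as % inhibition of radioligand binding, measured in duplicate.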
A general note: Displacement assays read how much labelled ligand stays bound in the presence of the test substance.

Experiment [3] has as its target T1, Histamine H1 receptor. The experiment can be described thus: Displacement of [3H]mepyramine from human histamine H1 receptor expressed in NIH3T3 cells. Format: cell-based.
In experiment [4] the target is Histamine H2 receptor (Homo sapiens) (UniProt P25021). As to the kind of experiment: Displacement of [3H]aminopotentidine from human histamine H2 receptor expressed in COS7 cells at 10 uM. Type of experiment: cell-based. As to conditions: COS-7. Summed up: as §2
The target of experiment [5] is Histamine H3 receptor (Homo sapiens) (UniProt Q9Y5N1). The experiment can be described thus: Displacement of [3H]Nalpha-methyl-histamine from human histamine H3 receptor expressed in […] cells at 10 uM. Type of experiment: cell-based. As to conditions: SK-N-MC. Summed up:
as §2

For experiment [6], the system named is Rattus norvegicus. As to the kind of experiment: Antiinflammatory activity in Wistar rat assessed as inhibition of carrageenan-induced paw edema at 10 mg/kg, sc after 2 hrs. Type of experiment: functional, organism-based. Also noted: dose 10 mg/kg. Summed up: as §1
Experiment [7] concerns Rattus norvegicus. As to the kind of experiment: Antiinflammatory activity in Wistar rat assessed as inhibition of carrageenan-induced paw edema at 10 mg/kg, sc after 6 hrs. Format: functional, organism-based. Also noted: dose 10 mg/kg. The method, boiled down: as §1

Active and inactive are the calls of the source. No cut-off for these calls is given here.

T1 sequence (P35367 whole entry): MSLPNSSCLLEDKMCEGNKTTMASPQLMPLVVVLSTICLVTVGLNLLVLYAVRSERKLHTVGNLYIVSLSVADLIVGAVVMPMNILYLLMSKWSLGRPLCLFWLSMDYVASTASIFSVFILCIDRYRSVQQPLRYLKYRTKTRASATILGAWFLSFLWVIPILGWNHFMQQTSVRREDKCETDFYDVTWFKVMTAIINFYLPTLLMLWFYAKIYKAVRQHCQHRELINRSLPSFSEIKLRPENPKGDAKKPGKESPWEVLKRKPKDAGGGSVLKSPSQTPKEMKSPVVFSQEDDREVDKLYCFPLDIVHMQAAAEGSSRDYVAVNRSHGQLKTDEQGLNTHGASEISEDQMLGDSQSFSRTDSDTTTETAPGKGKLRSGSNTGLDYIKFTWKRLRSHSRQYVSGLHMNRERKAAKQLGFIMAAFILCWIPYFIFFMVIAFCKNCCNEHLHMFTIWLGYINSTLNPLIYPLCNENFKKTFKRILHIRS
Sequence of Histamine H4 receptor (Q9H3N8 whole entry): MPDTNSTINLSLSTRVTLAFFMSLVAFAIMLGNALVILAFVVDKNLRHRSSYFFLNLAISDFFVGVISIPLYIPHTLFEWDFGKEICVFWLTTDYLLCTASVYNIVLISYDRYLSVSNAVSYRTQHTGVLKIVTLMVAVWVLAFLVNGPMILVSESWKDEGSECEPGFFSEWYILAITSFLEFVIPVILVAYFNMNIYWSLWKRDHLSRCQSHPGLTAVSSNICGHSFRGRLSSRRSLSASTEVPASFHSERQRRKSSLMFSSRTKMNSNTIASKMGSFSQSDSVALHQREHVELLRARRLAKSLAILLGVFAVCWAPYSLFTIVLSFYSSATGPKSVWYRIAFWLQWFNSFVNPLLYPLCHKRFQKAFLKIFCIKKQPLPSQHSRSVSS
Sequence of Histamine H3 receptor (Homo sapiens) (Q9Y5N1 whole entry): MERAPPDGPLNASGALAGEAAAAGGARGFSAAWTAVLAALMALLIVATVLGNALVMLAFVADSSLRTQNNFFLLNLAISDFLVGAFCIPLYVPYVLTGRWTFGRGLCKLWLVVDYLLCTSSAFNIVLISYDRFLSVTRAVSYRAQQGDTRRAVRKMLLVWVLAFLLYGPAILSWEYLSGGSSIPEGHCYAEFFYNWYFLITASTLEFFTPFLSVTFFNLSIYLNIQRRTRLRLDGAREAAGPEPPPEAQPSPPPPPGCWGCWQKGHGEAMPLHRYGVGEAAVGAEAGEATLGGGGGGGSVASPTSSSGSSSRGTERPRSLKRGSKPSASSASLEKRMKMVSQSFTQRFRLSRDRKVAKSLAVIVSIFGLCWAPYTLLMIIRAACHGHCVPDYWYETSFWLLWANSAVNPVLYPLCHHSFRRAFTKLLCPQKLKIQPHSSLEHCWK
Sequence of Histamine H2 receptor (Homo sapiens) (P25021 whole entry): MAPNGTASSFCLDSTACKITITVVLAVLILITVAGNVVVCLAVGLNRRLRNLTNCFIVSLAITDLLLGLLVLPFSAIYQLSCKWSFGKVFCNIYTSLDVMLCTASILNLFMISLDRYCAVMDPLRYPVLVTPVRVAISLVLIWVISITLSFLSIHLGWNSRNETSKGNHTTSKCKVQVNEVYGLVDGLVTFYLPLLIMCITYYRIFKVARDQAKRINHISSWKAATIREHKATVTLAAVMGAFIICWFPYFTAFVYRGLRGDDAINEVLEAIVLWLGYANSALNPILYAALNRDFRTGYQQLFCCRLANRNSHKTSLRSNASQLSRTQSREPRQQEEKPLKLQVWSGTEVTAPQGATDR

For orientation: Ki means a dissociation constant, usually derived from enzyme kinetics or from competition with a known ligand. Low readings indicate tighter binding, high ones weaker binding. As to `CCOc1nc2ccccc2nc1N1CCN(C)CC1`, affinity at Histamine H4 receptor was put at a Ki of 229 nM.

Take `CN1CCN(c2nc3ccccc3nc2OCCc2ccccc2)CC1`: the affinity on Histamine H4 receptor corresponds to a Ki of 479 nM.

For `Cc1ccc(Oc2nc3ccccc3nc2N2CCN(C)CC2)cc1`, on Histamine H4 receptor, the Ki is 2190 nM.

In turn, `CN1CCN(c2nc3ccccc3nc2Oc2cccnc2)CC1` gave a Ki at Histamine H4 receptor of 1290 nM.

`CN1CCN(c2nc3ccccc3nc2OCc2ccncc2)CC1` had a Ki at Histamine H4 receptor of 4370 nM.

In turn, `CN1CCN(c2nc3ccccc3nc2Cl)CC1` had a Ki at Histamine H4 receptor of 229 nM.

As to `CN1CCN(c2cnc3cc(Cl)ccc3n2)CC1`, affinity on Histamine H4 receptor was put at a Ki of 91.2 nM.

In the case of `CN1CCN(c2nc3ccccc3nc2OCc2ccccc2)CC1`, the affinity at Histamine H4 receptor, expressed as Ki, was 295 nM.

`CN1CCN(c2nc3ccccc3nc2C(F)(F)F)CC1`: the Ki on Histamine H4 receptor was 2510 nM.

On Histamine H4 receptor, `CN1CCN(c2cnc3ccccc3n2)CC1` had a Ki of 891 nM.

As usually defined, the inhibition is the relative decrease from the control value, in per cent. Read a low inhibition as little suppression. In the case of `CN1CCN(c2nc3ccccc3nc2Cc2ccccc2)CC1`, the Ki is 39.8 nM at Histamine H4 receptor and 741 nM at Histamine H1 receptor [3]. In addition, the outcome in the experiment on Rattus norvegicus [1] was Active. Moreover, the inhibition was found to be 86% on Histamine H1 receptor [2], 62% in experiment [4] and 26% in experiment [5].

As to `CN1CCN(c2nc3ccccc3nc2NCc2ccccc2)CC1`, the Ki at Histamine H4 receptor was 7410 nM.

`CN1CCN(c2nc3ccccc3nc2OC2CCCCC2)CC1`: the Ki at Histamine H4 receptor is 13200 nM.

At Histamine H4 receptor, `CN1CCN(c2nc3ccccc3nc2Oc2ccc(Cl)cc2)CC1` gave a Ki of 2340 nM.

As to `Cc1ccc(COc2nc3ccccc3nc2N2CCN(C)CC2)cc1`, the Ki at Histamine H4 receptor was 1380 nM.

Regarding `CN1CCN(c2nc3cc(Cl)ccc3[nH]c2=O)CC1`, the affinity at Histamine H4 receptor corresponds to a Ki of 11.7 nM.

Consider `COc1ccc(Oc2nc3ccccc3nc2N2CCN(C)CC2)cc1`, for which, on Histamine H4 receptor, the Ki was 2340 nM.

The molecule `CN1CCN(c2nc3ccccc3nc2OCCCCc2ccccc2)CC1` had a Ki at Histamine H4 receptor of 2950 nM.

The molecule `CN1CCN(c2nccc3ccccc23)CC1` gave a Ki on Histamine H4 receptor of 20400 nM.

Consider `Cc1nc2ccccc2nc1N1CCN(C)CC1`, for which the Ki at Histamine H4 receptor is 200 nM.

The molecule `COc1nc2cc(Cl)ccc2nc1N1CCN(C)CC1` had a Ki on Histamine H4 receptor of 26.3 nM.

With `CN1CCN(c2nc3cc(Cl)c(Cl)cc3nc2CCc2ccccc2)CC1`, on Histamine H4 receptor, the affinity, expressed as Ki, was 3980 nM.

Molecule `CN1CCN(c2ccc3ccccc3n2)CC1` had a Ki on Histamine H4 receptor of 6920 nM.

The molecule `CN1CCN(c2nc3ccccc3nc2OCc2cccc(Cl)c2)CC1` showed a Ki on Histamine H4 receptor of 269 nM.

The molecule `CC(C)COc1nc2ccccc2nc1N1CCN(C)CC1` gave an inhibition constant Ki at Histamine H4 receptor of 5750 nM.

`CN1CCN(c2nc3ccccc3nc2Oc2ccc(Cl)c(Cl)c2)CC1` had a Ki at Histamine H4 receptor of 1700 nM.

`CN1CCN(c2nc3ccccc3nc2OCc2cccnc2)CC1` had a Ki on Histamine H4 receptor of 2950 nM.

Regarding `CN(C)CCCOc1nc2ccccc2nc1N1CCN(C)CC1`, at Histamine H4 receptor, the Ki is 3980 nM.

With `CN1CCN(c2nc3ccccc3[nH]c2=O)CC1`, affinity at Histamine H4 receptor was put at a Ki of 61.7 nM.

As to `CN1CCN(c2nc3ccccc3nc2OCc2ccc(Cl)cc2)CC1`, at Histamine H4 receptor, affinity was put at a Ki of 2290 nM.

At Histamine H4 receptor, `Cc1nc2cc(Cl)c(Cl)cc2nc1N1CCN(C)CC1` gave a Ki of 63.1 nM.

On Histamine H4 receptor, `CN1CCN(c2nc3ccccc3nc2Oc2cccc(N(C)C)c2)CC1` gave a Ki of 1550 nM.

As to `CN1CCN(c2nc3ccccc3nc2Oc2ccccc2)CC1`, the Ki at Histamine H4 receptor was 324 nM.

Take `COc1nc2cc(Cl)c(Cl)cc2nc1N1CCN(C)CC1`: on Histamine H4 receptor, the affinity corresponds to a Ki of 57.5 nM.

For `CCN1CCN(c2nc3ccccc3nc2Cc2ccccc2)CC1`, the affinity at Histamine H4 receptor corresponds to a Ki of 2690 nM.

As for `CN1CCCN(c2nc3cc(Cl)ccc3[nH]c2=O)CC1`, on Histamine H4 receptor, affinity was put at a Ki of 977 nM.

In turn, `CN1CCN(c2nc3ccccc3nc2OCc2ccccn2)CC1` had a Ki on Histamine H4 receptor of 468 nM.

Turning to `CN1CCN(c2nc3cc(Cl)c(Cl)cc3[nH]c2=O)CC1`, affinity at Histamine H4 receptor was put at a Ki of 5.62 nM. Further, the results for the inhibition (on Histamine H1 receptor [2]; in experiment [4]; in experiment [5]) were 7%, 42% and 64%, respectively. Besides, the result in the experiment with Rattus norvegicus [6] and with Rattus norvegicus [7] was Active.

`CN1CCN(c2nc3ccccc3nc2Sc2ccccc2)CC1`: the Ki at Histamine H4 receptor was 363 nM.

As for `CN1CCN(c2nc3ccccc3nc2Oc2ccc(F)cc2)CC1`, the Ki on Histamine H4 receptor is 1580 nM.

The molecule `CN1CCN(c2nc3ccccc3nc2-c2ccccc2)CC1` gave a Ki on Histamine H4 receptor of 10200 nM.

Molecule `CN1CCN(c2nc3cc(Cl)c(Cl)cc3nc2Oc2ccccc2)CC1` showed a Ki on Histamine H4 receptor of 1170 nM.

As for `CN1CCN(c2ccc3cc(Cl)ccc3n2)CC1`, on Histamine H4 receptor, the Ki was 589 nM.

Molecule `COc1nc2ccccc2nc1N1CCN(C)CC1` had a Ki on Histamine H4 receptor of 339 nM.

Take `COc1ccc(COc2nc3ccccc3nc2N2CCN(C)CC2)cc1`: the affinity at Histamine H4 receptor corresponds to a Ki of 708 nM.

In turn, `Cc1cccc(Oc2nc3ccccc3nc2N2CCN(C)CC2)c1` showed a Ki on Histamine H4 receptor of 575 nM.
